These results are taken from ChEMBL document CHEMBL3046667, “Synthesis and herbicidal activity evaluation of novel β-carboline derivatives” (Molecules, 2012).

The term EC50 denotes the concentration at which the effect is half-maximal. Read a high EC50 as a less potent agent.

The test system of assay [1] is Echinochloa crus-galli. Nature of the assay: Herbicidal activity against Echinochloa crus-galli (barnyard grass) assessed as growth inhibition at 100 ug/ml. It counts as functional. Conditions: read-out: GI. In a few lines:
(§1)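 Compounds formulated as 10 g/L emulsified concentrates (DMSO solvent, Tween-80 emulsifier), diluted in water and applied to pot-grown plants in a greenhouse (23 ± 1 °C, 60 ± 5% RH, 8 h/day photoperiod). Distilled water and 2,4-D serve as references. Shoot height, root length and fresh weight are measured per cup. Percent inhibition is taken relative to water; mean of three repeats.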

Assay [2] has as its system Brassica rapa subsp. oleifera. The assay is described as follows: Herbicidal activity against Brassica rapa subsp. oleifera assessed as growth inhibition at 100 ug/ml. The class given is functional. Conditions: read-out: GI. In a few lines:
as §1

Assay [3] has as its system Brassica rapa subsp. oleifera. Nature of the assay: Herbicidal activity against Brassica rapa subsp. oleifera assessed as growth inhibition at 10 ug/ml. The class given is functional. Particulars: read-out: GI. In short, it runs like this:
as §1

The test system of assay [4] is Echinochloa crus-galli. Nature of the assay: Herbicidal activity against Echinochloa crus-galli (barnyard grass) assessed as growth inhibition at 10 ug/ml. The class given is functional. Conditions: read-out: GI. In a few lines:
as §1

For assay [5], the system named is Echinochloa crus-galli. Nature of the assay: Herbicidal activity against Echinochloa crus-galli (barnyard grass). It counts as functional, organism-based. In a few lines:
as §1

The test system of assay [6] is Brassica rapa subsp. oleifera. Nature of the assay: Herbicidal activity against Brassica rapa subsp. oleifera. The class given is functional, organism-based. In a few lines: as §1

Consider `O=C(N/N=C\c1ccc([N+](=O)[O-])cc1)c1cc2c(cn1)[nH]c1ccccc12`, for which the inhibition of growth at 100 µg/mL in the assay on Echinochloa crus-galli [1] came to 43.2%; in assay [2], 85.4%. Besides, the inhibition of growth at 10 µg/mL was found to be 30.9% in assay [3] and 24.6% in the assay with Echinochloa crus-galli [4].
`O=C(N/N=C\c1ccccc1O)c1cc2c(cn1)[nH]c1ccccc12`: the inhibition of growth at 100 µg/mL is 47.6% in the assay with Echinochloa crus-galli [1] and 50.1% in assay [2]. In addition, the inhibition of growth at 10 µg/mL in assay [3] was found to be 19.4%; in the assay with Echinochloa crus-galli [4] it was 18.1%.
The like results for `COc1cc(/C=N\NC(=O)c2cc3c(cn2)[nH]c2ccccc23)ccc1O` were, in that order, 33%, 63.2%, 27.4% and 13.3%.
For `O=C(N/N=C\c1ccco1)c1cc2c(cn1)[nH]c1ccccc12` the same measures were 0%, 17.9%, 2.59% and 0%.
Take `Cc1n[nH]c(Cl)c1/C=N\NC(=O)c1cc2c(cn1)[nH]c1ccccc12`: the values for the inhibition of growth at 100 µg/mL (with Echinochloa crus-galli [1]; in assay [2]) were 28.1% and 90.8%, respectively. Moreover, the values for the inhibition of growth at 10 µg/mL (in assay [3]; with Echinochloa crus-galli [4]) were 32.2% and 6.34%, respectively.
Regarding `O=C(N/N=C\Nc1ccc(C(F)(F)F)cc1)c1cc2c(cn1)[nH]c1ccccc12`, the inhibition of growth at 100 µg/mL with Echinochloa crus-galli [1] worked out at 0%; in assay [2] it was 23.7%. Besides, the inhibition of growth at 10 µg/mL in assay [3] turned out to be 7.52%; in the assay with Echinochloa crus-galli [4], 0%.
As to `O=C(NN=C(c1ccccc1)c1ccccc1)c1cc2c(cn1)[nH]c1ccccc12`, the inhibition of growth at 100 µg/mL in the assay on Echinochloa crus-galli [1] turned out to be 0%; in assay [2], 10.5%. Further, the inhibition of growth at 10 µg/mL (in assay [3]; in the assay with Echinochloa crus-galli [4]) was 0% throughout.
Regarding `Cc1nc(C(=O)N/N=C\c2ccccc2)cc2c1[nH]c1ccccc12`, the values for the inhibition of growth at 100 µg/mL (in the assay on Echinochloa crus-galli [1]; in assay [2]) were 51.5% and 87%, respectively. For the same compound, the figures for the inhibition of growth at 10 µg/mL (in assay [3]; with Echinochloa crus-galli [4]) were 37.2% and 21.9%, respectively.
Turning to `O=C(N/N=C\c1ccccc1)c1cc2c([nH]c3ccccc32)c(-c2ccccc2)n1`, the half-maximal effective concentration (EC50) (in the assay with Echinochloa crus-galli [5]; in assay [6]) was 4.83 µM each time. The values for the inhibition of growth at 100 µg/mL (in the assay on Echinochloa crus-galli [1]; in assay [2]) were 73.9% and 100%, respectively. For the same compound, the inhibition of growth at 10 µg/mL turned out to be 62.1% in assay [3] and 30.4% with Echinochloa crus-galli [4].
`O=C(N/N=C\c1ccccc1)c1cc2c([nH]c3ccccc32)c(-c2ccc(C(F)(F)F)cc2)n1`: the inhibition of growth at 100 µg/mL with Echinochloa crus-galli [1] came to 31.2%; in assay [2], 82.3%. Moreover, the results for the inhibition of growth at 10 µg/mL (in assay [3]; with Echinochloa crus-galli [4]) were 27.1% and 19.4%, respectively.
Turning to `O=C(N/N=C\c1ccccc1)c1cc2c([nH]c3ccccc32)c(-c2ccc(Cl)cc2)n1`, the inhibition of growth at 100 µg/mL in the assay with Echinochloa crus-galli [1] came out at 43.7%; in assay [2], 91.7%. Moreover, the inhibition of growth at 10 µg/mL in assay [3] came to 67%; with Echinochloa crus-galli [4], 16.7%.
For `O=C(N/N=C\c1ccc(C(F)(F)F)cc1)c1cc2c([nH]c3ccccc32)c(-c2ccc(C(F)(F)F)cc2)n1`, the values for the inhibition of growth at 100 µg/mL (in the assay with Echinochloa crus-galli [1]; in assay [2]) were 35.7% and 76.5%, respectively. Besides, the inhibition of growth at 10 µg/mL was 35.4% in assay [3] and 9.76% with Echinochloa crus-galli [4].
As to `O=C(N/N=C\c1ccc(C(F)(F)F)cc1)c1cc2c([nH]c3ccccc32)c(-c2ccccc2)n1`, the concentration for a half-maximal effect (EC50) (in the assay on Echinochloa crus-galli [5]; in assay [6]) was 14.2 µM throughout. The inhibition of growth at 100 µg/mL in the assay with Echinochloa crus-galli [1] came out at 60.3%; in assay [2] it was 100%. Also, the values for the inhibition of growth at 10 µg/mL (in assay [3]; with Echinochloa crus-galli [4]) were 57.9% and 27.9%, respectively.
In the case of `O=C(N/N=C\c1ccc(C(F)(F)F)cc1)c1cc2c([nH]c3ccccc32)c(-c2ccc(Cl)cc2)n1`, the inhibition of growth at 100 µg/mL in the assay with Echinochloa crus-galli [1] worked out at 57.9%; in assay [2], 93.7%. In addition, the figures for the inhibition of growth at 10 µg/mL (in assay [3]; with Echinochloa crus-galli [4]) were 66.9% and 24.1%, respectively.
On to `O=C(N/N=C\c1ccccc1)C1Cc2c([nH]c3ccccc23)CN1` (stereo not drawn), for which the inhibition of growth at 100 µg/mL amounted to 15% in the assay on Echinochloa crus-galli [1] and 25.3% in assay [2]. The inhibition of growth at 10 µg/mL in assay [3] turned out to be 3.75%; in the assay with Echinochloa crus-galli [4], 0%.
On to `COc1ccc(/C=N\NC(=O)C2Cc3c([nH]c4ccccc34)CN2)cc1` (stereo not drawn), for which the inhibition of growth at 100 µg/mL is 8.62% with Echinochloa crus-galli [1] and 37.1% in assay [2]. Besides, the inhibition of growth at 10 µg/mL in assay [3] was 8.69%; with Echinochloa crus-galli [4], 0%.
As for `COc1cc(/C=N\NC(=O)C2Cc3c([nH]c4ccccc34)CN2)cc(OC)c1OC` (stereo not drawn), the results for the inhibition of growth at 100 µg/mL (in the assay with Echinochloa crus-galli [1]; in assay [2]) were 23.8% and 33.5%, respectively. Besides, the inhibition of growth at 10 µg/mL in assay [3] came to 5.28%; with Echinochloa crus-galli [4], 2.51%.
`O=C(N/N=C\Nc1ccc(C(F)(F)F)cc1)C1Cc2c([nH]c3ccccc23)CN1` (stereo not drawn): the inhibition of growth at 100 µg/mL came out at 0% in the assay on Echinochloa crus-galli [1] and 16.4% in assay [2]. In addition, the inhibition of growth at 10 µg/mL (in assay [3]; in the assay on Echinochloa crus-galli [4]) was 0% throughout.
Regarding `O=C(N/N=C\c1ccccc1)c1cc2c(cn1)[nH]c1ccccc12`, the inhibition of growth at 100 µg/mL came out at 35.9% in the assay with Echinochloa crus-galli [1] and 55.6% in assay [2]. The inhibition of growth at 10 µg/mL in assay [3] was found to be 18.1%; in the assay on Echinochloa crus-galli [4], 11.8%.
Consider `COc1ccc(/C=N\NC(=O)c2cc3c(cn2)[nH]c2ccccc23)cc1`, for which the inhibition of growth at 100 µg/mL in the assay on Echinochloa crus-galli [1] was 29.6%; in assay [2], 71.6%. The inhibition of growth at 10 µg/mL in assay [3] was 24.7%; in the assay on Echinochloa crus-galli [4], 17.5%.
Take `COc1cc(/C=N\NC(=O)c2cc3c(cn2)[nH]c2ccccc23)cc(OC)c1OC`: the inhibition of growth at 100 µg/mL in the assay on Echinochloa crus-galli [1] was found to be 37.1%; in assay [2] it was 58.4%. Also, the values for the inhibition of growth at 10 µg/mL (in assay [3]; in the assay with Echinochloa crus-galli [4]) were 16.3% and 15.1%, respectively.
In the case of `COc1cc(OC)c(/C=N\NC(=O)c2cc3c(cn2)[nH]c2ccccc23)c(OC)c1`, the figures for the inhibition of growth at 100 µg/mL (in the assay on Echinochloa crus-galli [1]; in assay [2]) were 12.6% and 42.7%, respectively. In addition, the figures for the inhibition of growth at 10 µg/mL (in assay [3]; in the assay on Echinochloa crus-galli [4]) were 13.8% and 0%, respectively.
`O=C(N/N=C\c1ccc(Cl)cc1)c1cc2c(cn1)[nH]c1ccccc12`: the inhibition of growth at 100 µg/mL was 0% in the assay with Echinochloa crus-galli [1] and 47.3% in assay [2]. Besides, the values for the inhibition of growth at 10 µg/mL (in assay [3]; in the assay on Echinochloa crus-galli [4]) were 18% and 0%, respectively.
With `O=C(O)COc1ccc(Cl)cc1Cl` [2,4-DICHLOROPHENOXYACETIC ACID], the inhibition of growth at 100 µg/mL (in the assay with Echinochloa crus-galli [1]; in assay [2]) was 100% each time. In addition, the inhibition of growth at 10 µg/mL with Echinochloa crus-galli [4] turned out to be 100%.
Regarding `COc1ccc2c(c1)[nH]c1c(C)nccc12` [HARMINE], the values for the inhibition of growth at 100 µg/mL (in the assay with Echinochloa crus-galli [1]; in assay [2]) were 32.5% and 53.7%, respectively. Further, the inhibition of growth at 10 µg/mL in assay [3] is 20.2%; in the assay with Echinochloa crus-galli [4] it was 10.8%.
